Experiments:
Format in all cases: functional
[1] = test system: Staphylococcus aureus; assay: Antimicrobial activity against Staphylococcus aureus UPCC 1143 assessed as antimicrobial index at 30 ug after 24 hrs
[2] = test system: Pseudomonas aeruginosa; assay: Antimicrobial activity against Pseudomonas aeruginosa UPCC 1244 assessed as antimicrobial index at 30 ug after 24 hrs
[3] = test system: Pseudomonas aeruginosa; assay: Antimicrobial activity against Pseudomonas aeruginosa UPCC 1244 assessed as clearing zone at 30 ug after 24 hrs; conditions: read-out: IZ
Outline: (§1)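 Agar-well diffusion. 24 h cultures were suspended in 0.1% peptone water at about 6 × 10^8 cells/mL, and 0.1 mL was seeded into a nutrient agar overlay. Three 10 mm wells were cut per plate, each loaded with sample in 95% EtOH (70 µg test sample; 30 µg standard). Plates were incubated at 30 ± 1 °C for 24 h, and the clear inhibition zone was measured in mm.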

[4] = test system: Staphylococcus aureus; assay: Antimicrobial activity against Staphylococcus aureus UPCC 1143 assessed as clearing zone at 30 ug after 24 hrs; conditions: read-out: IZ; outline: as §1
[5] = test system: Bacillus subtilis; assay: Antimicrobial activity against Bacillus subtilis UPCC 1149 assessed as antimicrobial index at 30 ug after 24 hrs
[6] = test system: Escherichia coli; assay: Antimicrobial activity against Escherichia coli UPCC 1195 assessed as antimicrobial index at 30 ug after 24 hrs
[7] = test system: Bacillus subtilis; assay: Antimicrobial activity against Bacillus subtilis UPCC 1149 assessed as clearing zone at 30 ug after 24 hrs; conditions: read-out: IZ; outline: as §1
[8] = test system: Escherichia coli; assay: Antimicrobial activity against Escherichia coli UPCC 1195 assessed as clearing zone at 30 ug after 24 hrs; conditions: read-out: IZ; outline: as §1
[9] = test system: Candida albicans; assay: Antimicrobial activity against Candida albicans UPCC 2168 assessed as antimicrobial index at 30 ug after 48 hrs
[10] = test system: Aspergillus niger; assay: Antimicrobial activity against Aspergillus niger UPCC 3701 assessed as antimicrobial index at 30 ug after 48 hrs
[11] = test system: Candida albicans; assay: Antimicrobial activity against Candida albicans UPCC 2168 assessed as clearing zone at 30 ug after 48 hrs; conditions: read-out: IZ
Outline: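 C. albicans was grown as a 24 h culture, suspended at about 6 × 10^8 cells/mL in 0.1% peptone water, and 0.1 mL was seeded into a glucose yeast peptone agar overlay. Three 10 mm wells per plate received sample in 95% EtOH (70 µg test sample; 30 µg standard). Plates were incubated at 30 ± 1 °C for 48 h, and the clear growth-inhibition zone was measured in mm.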

[12] = test system: Trichophyton mentagrophytes; assay: Antimicrobial activity against Trichophyton mentagrophytes UPCC 4193 assessed as clearing zone at 30 ug after 72 hrs; conditions: read-out: IZ
Outline: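 T. mentagrophytes was grown as a 5-day culture and suspended in 0.1% peptone water at about 6 × 10^8 cells/mL. A 0.1 mL aliquot was seeded into a potato dextrose agar overlay with three 10 mm wells, each dosed in 95% EtOH (70 µg test sample; 30 µg standard). Plates were incubated at 30 ± 1 °C for 72 h, and the clear inhibition zone was read in mm.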

[13] = test system: Trichophyton mentagrophytes; assay: Antimicrobial activity against Trichophyton mentagrophytes UPCC 4193 assessed as antimicrobial index at 30 ug after 72 hrs
[14] = test system: Aspergillus niger; assay: Antimicrobial activity against Aspergillus niger UPCC 3701 assessed as clearing zone at 30 ug after 48 hrs; conditions: read-out: IZ

Row | Compound | Activity [1] | Activity [2] | zone of inhibition at 30 µg/disc [3] [mm] | zone of inhibition at 30 µg/disc [4] [mm] | Activity [5] | Activity [6] | zone of inhibition at 30 µg/disc [7] [mm] | zone of inhibition at 30 µg/disc [8] [mm] | Activity [9] | Activity [10] | zone of inhibition at 30 µg/disc [11] [mm] | zone of inhibition at 30 µg/disc [12] [mm] | Activity [13] | zone of inhibition at 30 µg/disc [14] [mm]
1 | COc1cccc(OC)c1C(=O)OCc1ccccc1 | 0.2 | 0.3 | 13 | 12 | 0.3 | 0.2 | 13 | 12 | 0.4 | 0 | 14 | 14 | 0.4 | –
2 | O=C(N[C@H](CO)[C@H](O)c1ccc([N+](=O)[O-])cc1)C(Cl)Cl [CHLORAMPHENICOL] | 1.8 | 0.2 | 12 | 28 | 2.5 | 1.4 | 35 | 24 | – | – | – | – | – | –
3 | Clc1ccccc1C(c1ccccc1)(c1ccccc1)n1ccnc1 [CLOTRIMAZOLE] | – | – | – | – | – | – | – | – | 1 | – | 20 | 21 | 1.1 | –
4 | C[C@@H]1C[C@@H]([C@H](O)CC2CC(=O)NC(=O)C2)C(=O)[C@@H](C)C1 [CYCLOHEXIMIDE] | – | – | – | – | – | – | – | – | – | 0.3 | – | – | – | 13
5 | C=C1c2ccoc2C[C@H]2[C@H]1C[C@@H](OC(=O)c1ccccc1)[C@@]1(O)C(C)(C)CCC[C@]21C [ISOVOUACAPENOL A] | 0.6 | 0.2 | 12 | 16 | 0.5 | 0.2 | 15 | 12 | 0.4 | 0 | 14 | 12 | 0.2 | –
6 | CC1(C)CCC[C@]2(C)[C@H]3Cc4occc4[C@@](C)(O)[C@@H]3C[C@@H](OC(=O)c3ccccc3)[C@@]12O [ISOVOUACAPENOL B] | 0.4 | 0.4 | 14 | 14 | 0.4 | 0.2 | 14 | 12 | 0.4 | 0.2 | 14 | 13 | 0.3 | 12
7 | C[C@H]1c2ccoc2C[C@H]2[C@H]1[C@@H](O)[C@@H](OC(=O)c1ccccc1)[C@@]1(O)C(C)(C)CCC[C@]21C [ISOVOUACAPENOL C] | 0.6 | 0.2 | 12 | 16 | 0.5 | 0.2 | 15 | 12 | 0.3 | 0 | 13 | 13 | 0.3 | –
8 | Cc1c2c(cc3occc13)[C@@]1(C)CCCC(C)(C)[C@]1(O)[C@H](OC(=O)c1ccccc1)C2 [ISOVOUACAPENOL D] | 0.2 | 0.2 | 12 | 12 | 0.2 | 0.2 | 12 | 12 | 0.2 | 0 | 12 | 12 | 0.2 | –
